Results published in ChEMBL document CHEMBL5143713, “Multitarget, Selective Compound Design Yields Potent Inhibitors of a Kinetoplastid Pteridine Reductase 1” (J Med Chem, 2022).

Assays:
[1] = target: Bifunctional dihydrofolate reductase-thymidylate synthase (Leishmania major, UniProt P07382); test: Inhibition of recombinant Leishmania major DHFR-TS expressed in Escherichia coli BL21 (DE3) cells using dihydrofolate as substrate in presence of NADPH by spectrophotometric analysis
[2] = target: T1, Pteridine reductase, putative (Trypanosoma brucei, UniProt Q581W1); test: Inhibition of recombinant Trypanosoma brucei PTR1 expressed in Escherichia coli BL21 (DE3) cells using H2B as substrate in presence of cytochrome c and NADPH by envision multilabel reader
T1 sequence (Q581W1 whole entry): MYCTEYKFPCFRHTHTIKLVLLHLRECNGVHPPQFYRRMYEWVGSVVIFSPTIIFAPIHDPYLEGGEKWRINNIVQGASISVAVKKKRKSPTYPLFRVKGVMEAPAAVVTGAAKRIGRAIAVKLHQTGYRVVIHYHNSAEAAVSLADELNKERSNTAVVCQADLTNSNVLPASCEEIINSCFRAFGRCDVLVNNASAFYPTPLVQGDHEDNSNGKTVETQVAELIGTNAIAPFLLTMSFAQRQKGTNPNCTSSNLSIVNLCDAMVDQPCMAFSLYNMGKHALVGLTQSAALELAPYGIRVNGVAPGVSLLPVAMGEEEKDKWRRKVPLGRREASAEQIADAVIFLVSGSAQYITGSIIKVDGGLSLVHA

[3] = target: Bifunctional dihydrofolate reductase-thymidylate synthase (Trypanosoma brucei brucei, UniProt Q27783); test: Inhibition of recombinant Trypanosoma brucei DHFR-TS expressed in Escherichia coli BL21 (DE3) cells using dihydrofolate as substrate in presence of NADPH by spectrophotometric analysis
Chain of Bifunctional dihydrofolate reductase-thymidylate synthase (Trypanosoma brucei brucei, UniProt Q27783) (Q27783 whole entry): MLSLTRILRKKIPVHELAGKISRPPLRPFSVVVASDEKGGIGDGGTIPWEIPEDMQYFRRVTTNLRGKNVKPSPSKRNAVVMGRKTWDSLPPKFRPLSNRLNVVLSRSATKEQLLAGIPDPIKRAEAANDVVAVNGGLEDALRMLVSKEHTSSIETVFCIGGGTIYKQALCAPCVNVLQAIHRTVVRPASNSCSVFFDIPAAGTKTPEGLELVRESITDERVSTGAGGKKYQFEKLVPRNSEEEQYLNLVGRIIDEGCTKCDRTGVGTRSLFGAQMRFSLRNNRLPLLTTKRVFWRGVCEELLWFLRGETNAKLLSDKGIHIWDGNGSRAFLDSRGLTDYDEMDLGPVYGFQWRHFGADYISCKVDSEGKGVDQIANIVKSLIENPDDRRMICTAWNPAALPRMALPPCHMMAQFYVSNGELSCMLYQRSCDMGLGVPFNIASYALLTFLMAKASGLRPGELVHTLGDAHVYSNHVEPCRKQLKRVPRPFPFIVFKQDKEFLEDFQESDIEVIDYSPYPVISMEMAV

[4] = tested on: human DHFR versus Leishmania major PTR1; test: Selectivity index, ratio of IC50 for human DHFR to IC50 for Leishmania major PTR1; assay type: toxicity; conditions: read-out: Ratio IC50
[5] = tested on: human DHFR versus Leishmania major DHFR; test: Selectivity index, ratio of IC50 for human DHFR to IC50 for Leishmania major DHFR; assay type: toxicity; conditions: read-out: Ratio IC50
[6] = tested on: human DHFR versus Trypanosoma brucei DHFR; test: Selectivity index, ratio of IC50 for human DHFR to IC50 for Trypanosoma brucei DHFR; assay type: toxicity; conditions: read-out: Ratio IC50
Dihydrofolate reductase = target: T2, Dihydrofolate reductase (Homo sapiens, UniProt P00374); test: Inhibition of recombinant human DHFR expressed in Escherichia coli BL21 (DE3) cells using dihydrofolate as substrate in presence of NADPH by spectrophotometric analysis; assay type: toxicity
T2 sequence (P00374 whole entry): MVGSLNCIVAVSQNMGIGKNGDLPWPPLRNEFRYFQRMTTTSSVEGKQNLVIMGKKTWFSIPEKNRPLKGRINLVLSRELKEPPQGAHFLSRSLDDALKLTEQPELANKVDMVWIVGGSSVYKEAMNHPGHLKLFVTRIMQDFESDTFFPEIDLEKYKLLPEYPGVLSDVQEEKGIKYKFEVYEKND

[7] = tested on: human DHFR versus Trypanosoma brucei PTR1; test: Selectivity index, ratio of IC50 for human DHFR to IC50 for Trypanosoma brucei PTR1; assay type: toxicity; conditions: read-out: Ratio IC50
Pteridine reductase 1 = target: T3, Pteridine reductase 1 (Leishmania major, UniProt Q01782); test: Inhibition of recombinant Leishmania major PTR1 expressed in Escherichia coli BL21 (DE3) cells using H2B as substrate in presence of cytochrome c and NADPH by envision multilabel reader
T3 sequence (Q01782 whole entry): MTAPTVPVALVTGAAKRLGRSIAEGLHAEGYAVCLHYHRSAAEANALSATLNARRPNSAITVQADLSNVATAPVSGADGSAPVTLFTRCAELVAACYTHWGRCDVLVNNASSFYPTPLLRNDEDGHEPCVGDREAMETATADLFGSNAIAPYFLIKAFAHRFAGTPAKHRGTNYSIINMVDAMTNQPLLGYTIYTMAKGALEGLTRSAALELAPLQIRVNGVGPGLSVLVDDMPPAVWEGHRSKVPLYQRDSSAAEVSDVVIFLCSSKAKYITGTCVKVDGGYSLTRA

786-0 = test: Mitochondrial toxicity in human 786-0 cells at 10 uM incubated with compound for 6 hrs followed by incubation with MitoTracker Red chloromethyl-X-rosamine dye for 45 mins by imaging analysis relative to control; assay type: cell-based; conditions: 786-0, 6 h
Method in brief: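 Tested at 10 μM. 786-O cells kept in RPMI-1640 with 2 mM glutamine, 10% FCS, streptomycin 100 μg/mL and penicillin G 100 U/mL. Mitochondrial toxicity read as MitoTracker Red (chloromethyl-X-rosamine) uptake by high-content imaging.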

A549 = test: Cytotoxicity against human A549 cells at 10 uM measured after 48 hrs by Celltiter-Glo assay relative to control; assay type: toxicity, cell-based; conditions: a549, 48 h
Method in brief: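 Tested at 10 μM. A549 cells grown in DMEM with 10% FCS, streptomycin 100 μg/mL and penicillin G 100 U/mL. Viability read as cellular ATP by CellTiter-Glo luminescence.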

Chain of Bifunctional dihydrofolate reductase-thymidylate synthase (Leishmania major, UniProt P07382) (P07382 whole entry): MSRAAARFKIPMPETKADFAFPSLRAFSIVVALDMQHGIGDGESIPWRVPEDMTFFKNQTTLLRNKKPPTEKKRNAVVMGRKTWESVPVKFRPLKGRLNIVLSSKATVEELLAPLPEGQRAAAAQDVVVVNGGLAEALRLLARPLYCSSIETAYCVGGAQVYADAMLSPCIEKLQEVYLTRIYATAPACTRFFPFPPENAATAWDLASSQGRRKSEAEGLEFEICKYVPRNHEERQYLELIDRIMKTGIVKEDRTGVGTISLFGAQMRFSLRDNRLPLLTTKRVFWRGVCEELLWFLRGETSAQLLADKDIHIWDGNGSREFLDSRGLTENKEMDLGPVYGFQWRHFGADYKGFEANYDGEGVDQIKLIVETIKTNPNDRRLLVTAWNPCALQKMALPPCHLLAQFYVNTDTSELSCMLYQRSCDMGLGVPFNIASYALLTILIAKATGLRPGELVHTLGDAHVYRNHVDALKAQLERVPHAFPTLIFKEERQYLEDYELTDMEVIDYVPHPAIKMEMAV

| Compound | IC50 [1] [nM] | IC50 [2] [nM] | IC50 [3] [nM] | selectivity ratio [4] | selectivity ratio [5] | selectivity ratio [6] | IC50 (Dihydrofolate reductase) [µM] | selectivity ratio [7] | IC50 (Pteridine reductase 1) [nM] | Activity (786-0) [%] | Activity (A549) [%] |
| --- | --- | --- | --- | --- | --- | --- | --- | --- | --- | --- | --- |
| C#CCN(Cc1cnc2nc(N)nc(N)c2n1)c1ccc(C(=O)N2CCC(C(=O)OC)CC2)cc1 | 710 | 40 | 1180 | 244 | 110 | 66 | 78 | 1950 | 320 |  |  |
| COC(=O)C1CCN(C(=O)c2ccc(SCc3cnc4nc(N)nc(N)c4n3)nc2)CC1 | 9360 | 1 | 2400 | 1480 | 10 | 37 | 89 | 89000 | 60 | 20 |  |
| CN(Cc1cnc2nc(N)nc(N)c2n1)c1ccc(C(=O)N2CCCCC2)cc1 | 2050 | 10 | 1450 | 213 | 15 | 21 |  | 2980 | 140 | 15 |  |
| COc1ccc(CNC(=O)c2ccc(CNCc3cnc4nc(N)nc(N)c4n3)cc2)cc1OC |  | 220 |  | 64 | 1 | 2 |  | 455 | 1570 | 0 |  |
| CCOC(=O)C1CCN(C(=O)c2ccc(N(CC)Cc3cnc4nc(N)nc(N)c4n3)cc2)CC1 | 180 | 1 | 230 |  |  |  | 13 |  | 100 |  |  |
| Nc1nc(N)c2nc(C(=O)NCc3cccc(C(F)(F)F)c3)cnc2n1 |  | 10 |  | 303 | 1 | 1 |  | 10000 | 330 | 0 | 100 |
| Nc1nc(N)c2nc(CNCc3ccc(Oc4ccccc4)cc3)cnc2n1 |  | 190 |  | 102 | 1 | 1 |  | 526 | 980 | 0 |  |
| COC(=O)C1CCN(C(=O)c2ccc(NCc3cnc4nc(N)nc(N)c4n3)cn2)CC1 | 1360 | 550 | 2570 |  |  |  | 60 |  |  | 0 |  |
| COC(=O)C1CCN(C(=O)c2cccc(NCc3cnc4nc(N)nc(N)c4n3)c2)CC1 |  | 150 |  | 35 | 2 | 3 | 59 | 393 | 1690 |  |  |
| Nc1nc(N)c2nc(CNc3ccc(C(=O)N4CCC(C(=O)O)CC4)cc3)cnc2n1 | 600 | 1720 | 1380 |  |  |  |  |  |  | 0 | 0 |
| COc1ccc(CNC(=O)c2ccc(CNCc3cnc4nc(N)nc(N)c4n3)cc2)cc1 |  | 130 |  | 68 | 1 | 1 |  | 769 | 1480 | 0 |  |
| COc1cc(Oc2ccc(CNCc3cnc4nc(N)nc(N)c4n3)cc2)cc(OC)c1OC |  | 350 |  | 588 | 1 | 1 |  | 286 | 170 | 0 | 100 |
| NC(=O)C1CCN(C(=O)c2ccc(NCc3cnc4nc(N)nc(N)c4n3)cc2)CC1 | 1110 | 820 | 2900 |  |  |  |  |  |  | 0 | 0 |
| CCOC(=O)C1CCCN1C(=O)c1ccc(NCc2cnc3nc(N)nc(N)c3n2)cc1 (stereo unspecified) | 1210 |  | 980 |  | 8 | 10 |  | 0.08 |  | 0 |  |
| Nc1nc(N)c2nc(C(=O)NCc3ccccc3)cnc2n1 |  | 10 |  | 18 | 1 | 1 |  | 10000 | 5500 | 0 | 100 |
